The nature of data set [1]: Inhibition of Plasmodium berghei DHODH expressed in Escherichia coli DH5alpha using 2,6-dichoroindophenol substrate by spectrophotometric analysis.
In data set [2] the target is Dihydroorotate dehydrogenase (quinone), mitochondrial (Homo sapiens, UniProt Q02127). As to the kind of experiment: Inhibition of human DHODH expressed in Escherichia coli BL21(DE3) using 2,6-dichoroindophenol substrate by spectrophotometric analysis.
Data set [3] has as its system Liver microsomes. As to the kind of experiment: Intrinsic clearance in human liver microsomes assessed per mg of protein at 1 uM by LC/MS analysis. The data set is classed as ADME, Microsome. The essentials: (§1)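 Compound at 1 μM incubated at 37°C with pooled human or mouse liver microsomes (0.4 mg/mL protein). Reaction started with NADPH-regenerating system (1 mg/mL NADP, 1 mg/mL glucose-6-phosphate, 1 U/mL G6PDH, 0.67 mg/mL MgCl2) and quenched at time points with ice-cold acetonitrile. Parent loss tracked by LC/MS against a microsomal-matrix calibration curve. First-order depletion rate constant came from an exponential decay fit.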
Background: Liver microsomes are a subcellular fraction often used to study metabolism.

The nature of data set [4]: Cmax in Swiss mouse at 10 mg/kg, po. Format: ADME, organism-based. Further details: dose 10 mg/kg, route oral; call rule not given here. To be noted: in vivo. The essentials: (§2)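 Single 10 mg/kg oral gavage dose (0.1 mL) given as a suspension in 0.5% w/v Na carboxymethylcellulose, 0.5% v/v benzyl alcohol, 0.4% v/v Tween 80. Food and water ad libitum. One cardiac-puncture blood sample per mouse at 1, 2, 4, 7.5, 16 and 24 h. Heparinised plasma stored at –20°C, acetonitrile-precipitated and quantified by LC-MS against a plasma calibration curve; quantitation limit 0.003 μM.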

Data set [5] concerns Liver microsomes. As to the kind of experiment: Half life in human liver microsomes at 1 uM by LC/MS analysis. Format: ADME, Microsome. An outline of the steps: as §1
The nature of data set [6]: Plasma concentration in Swiss mouse at 10 mg/kg, po at 16 hrs. The data set is classed as ADME, organism-based. Further details: dose 10 mg/kg, route oral. The essentials: as §2
Data set [7] deals with Plasmodium berghei. The data set can be described thus: Antimalarial activity against erythrocytic stage of Plasmodium berghei NK65 infected in BALB/c mouse assessed as reduction in parasitemia at 50 mg/kg, po administered QD for 4 days starting 1 day post-infection measured 24 hrs post-last dose relative to vehicle-treated control. Further details: scale not given: the % may be the effect or the level left. Format: functional. An outline of the steps: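 Female BALB/c mice, 8–10 weeks old, infected IP with 2×10^7 infected erythrocytes (200 μL) 24 h before first dose; minimum 0.1% parasitemia confirmed before treatment. Oral dosing 1× daily for 4 consecutive days, vehicle or chloroquine (10 mg/kg oral, same schedule) as controls. Parasitemia from Wright-Giemsa-stained thin blood smears, tail-vein bleeds daily.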

The nature of data set [8]: Drug metabolism in mouse liver microsomes by LC/MS analysis. Format: ADME, Microsome. An outline of the steps:
as §1

Data set [9] relates to Liver microsomes. The data set can be described thus: Drug metabolism in human liver microsomes by LC/MS analysis. Format: ADME, Microsome. An outline of the steps:
as §1

The test system of data set [10] is Plasmodium falciparum. The data set can be described thus: Antiplasmodial activity against Plasmodium falciparum 3D7 infected in human erythrocytes assessed as inhibition of [3H]hypoxanthine incorporation after 48 hrs. Format: functional, organism-based. An outline of the steps: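 Clone 3D7 grown in RPMI-1640 with 20% human type A+ plasma and 2% (w/v) red blood cells. Proliferation measured by standard [3H]-hypoxanthine uptake in infected erythrocytes.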

Data set [11] relates to Liver. As to the kind of experiment: Half life in mouse liver microsomes at 1 uM by LC/MS analysis. Format: ADME, Microsome. The essentials: as §1
Data set [12] in a line: Plasma concentration in Swiss mouse at 10 mg/kg, po up to 4 hrs. Format: ADME, organism-based. The arrangement: dose 10 mg/kg, route oral. The essentials: as §2
Data set [13] relates to Liver. The data set can be described thus: Intrinsic clearance in mouse liver microsomes assessed per mg of protein at 1 uM by LC/MS analysis. Format: ADME, Microsome. An outline of the steps:
as §1

The target of data set [14] is T1, Dihydroorotate dehydrogenase (Plasmodium falciparum, UniProt Q54A96).
T1 sequence (Q54A96 whole entry): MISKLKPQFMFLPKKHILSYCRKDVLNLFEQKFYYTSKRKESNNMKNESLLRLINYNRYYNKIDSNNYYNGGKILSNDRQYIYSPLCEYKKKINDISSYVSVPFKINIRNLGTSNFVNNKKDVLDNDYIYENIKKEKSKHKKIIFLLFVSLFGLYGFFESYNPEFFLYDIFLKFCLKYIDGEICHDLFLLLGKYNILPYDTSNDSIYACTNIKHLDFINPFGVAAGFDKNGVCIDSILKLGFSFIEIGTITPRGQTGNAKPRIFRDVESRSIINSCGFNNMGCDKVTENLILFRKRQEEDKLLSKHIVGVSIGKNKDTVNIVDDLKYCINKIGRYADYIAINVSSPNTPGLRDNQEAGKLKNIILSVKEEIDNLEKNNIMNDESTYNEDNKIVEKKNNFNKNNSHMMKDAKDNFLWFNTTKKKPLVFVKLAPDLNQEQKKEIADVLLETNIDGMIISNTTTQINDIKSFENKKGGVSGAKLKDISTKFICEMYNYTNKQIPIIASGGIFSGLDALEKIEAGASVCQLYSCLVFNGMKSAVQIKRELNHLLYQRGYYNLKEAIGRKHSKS
The data set can be described thus: Inhibition of Plasmodium falciparum DHODH expressed in Escherichia coli DH5alpha using 2,6-dichoroindophenol substrate by spectrophotometric analysis. An outline of the steps: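 Recombinant purified enzyme; colorimetric steady-state assay following DCIP (120 micromolar) reduction at 600 nm, coupled to CoQ_D reoxidation. Started with enzyme (5–10 nM final), 20 °C. IC50 fitted across inhibitor concentrations, triplicate points each.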

Data set [15] has as its system Mus musculus. As to the kind of experiment: Toxicity in Swiss mouse assessed as adverse effects at 10 mg/kg, po. Format: organism-based. The arrangement: dose 10 mg/kg, route oral. Particulars: in vivo. The essentials: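 Mice watched for adverse reactions after one oral 10 mg/kg dose, given as a suspension in aqueous carboxymethylcellulose/benzyl alcohol/Tween 80 vehicle.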

Sequence of Dihydroorotate dehydrogenase (quinone), mitochondrial (Q02127 whole entry): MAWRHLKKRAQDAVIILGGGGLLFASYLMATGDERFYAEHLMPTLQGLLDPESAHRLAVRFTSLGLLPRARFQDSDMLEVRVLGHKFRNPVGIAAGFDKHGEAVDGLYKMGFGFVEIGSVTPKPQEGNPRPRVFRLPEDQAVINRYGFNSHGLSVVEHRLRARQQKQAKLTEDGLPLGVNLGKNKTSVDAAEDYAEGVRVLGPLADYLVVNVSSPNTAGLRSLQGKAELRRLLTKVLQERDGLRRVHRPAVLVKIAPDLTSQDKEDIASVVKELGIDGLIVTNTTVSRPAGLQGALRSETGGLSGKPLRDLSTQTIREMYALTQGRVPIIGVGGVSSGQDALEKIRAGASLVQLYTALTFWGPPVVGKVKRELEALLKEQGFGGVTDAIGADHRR

The term IC50 denotes the concentration needed to halve the response being measured. As a reminder, the Cmax is the peak of the concentration-time curve. For orientation: EC50 means the midpoint of the concentration-response curve. As for `Cc1cc(Nc2ccc(C(F)(F)F)cc2)n2ccnc2n1`, the IC50 is 0.17 µM in data set [1], over 100 µM in data set [2] and 0.077 µM in data set [14]. For the same molecule, the CLint came out at 4.7 µL/min/mg in data set [3] and 34 µL/min/mg in data set [13]. Moreover, the peak level in data set [4] (Cmax) was 3900 nM. Moreover, the t1/2 is 6.13 h in [5] and 0.863 h in data set [11]. This molecule also yielded a concentration at 16 h in data set [6] of under 3 nM. The values for the Activity in [7] and in data set [15] were 56% and “Non-toxic”, respectively. The Drug metabolism entry in [8] and in data set [9] was “Not Active” throughout. Besides, the EC50 in [10] is 0.32 µM. Moreover, the concentration at 4 h in data set [12] was over 1000 nM.
For the molecule `Cc1nc(Nc2cnc3ccccc3c2)c2nc[nH]c2n1`, the EC50 in [10] is over 10 µM. Also, the midpoint of inhibition in data set [14], the IC50, lay at 27 µM.
The like results for `Cc1nc(Nc2ccc3ncccc3c2)c2nc[nH]c2n1` were, in that order, 3.2 µM and over 25 µM.
The matching figures for `Cc1nc(Nc2n[nH]cc2C#N)c2nc[nH]c2n1`: over 25 µM and over 100 µM.
Regarding `Cc1nc(Nc2ccc3cc4ccccc4cc3c2)c2nc[nH]c2n1`, the half-inhibitory concentration (IC50) in [1] is over 10 µM; in data set [14], 4.8 µM. The EC50 in data set [10] came to 3.2 µM.
Turning to `Cc1cc(Nc2ccc3ccccc3c2)c2nncn2n1`, the concentration for half-maximal inhibition (IC50) in data set [1] and in [14] was over 50 µM throughout. For the same molecule, in [10], the EC50 is over 5 µM.
Turning to `Cc1nc(Nc2ccc3ccccc3c2)c2cn[nH]c2n1`, the concentration giving a half-maximal response (EC50) in [10] is over 12.5 µM. The same molecule registered an IC50 in data set [14] of over 100 µM.
In the case of `Cc1nc(Nc2ccc3ccccc3c2)c2nc[nH]c2n1`, the concentration for half-maximal inhibition (IC50) in data set [1] was 11 µM; in [2], over 100 µM; in [14], 0.44 µM. In addition, the concentration for a half-maximal effect (EC50) in data set [10] was determined as 2.2 µM.
The like results for `Cc1cc(Nc2ccc3ccccc3c2)n2nccc2n1` were, in that order, 3.3 µM, over 100 µM, 0.4 µM and 0.91 µM.
With `Cc1cc(Nc2ccc3ccccc3c2)n2ncnc2c1`, the IC50 in [1] was determined as 6.3 µM; in [14] it was 4.8 µM. The concentration for a half-maximal effect (EC50) in data set [10] was determined as 5.2 µM.
As to `Cc1cc(Nc2ccc3ccccc3c2)n2ccnc2n1`, the half-inhibitory concentration (IC50) in data set [1] is 2.8 µM; in [2], over 100 µM; in [14], 0.15 µM. Moreover, in [10], the half-maximal effective concentration (EC50) worked out at 0.19 µM.
The matching figures for `Cc1cc(NC(=O)c2ccc(C(F)(F)F)cc2)n2ncnc2n1`: over 100 µM, over 100 µM, over 100 µM and over 50 µM.
`Cc1cc(NC(=O)c2ccccc2)n2ncnc2n1`: the IC50 in data set [1], in data set [2] and in [14] was over 100 µM in each case. For the same molecule, the EC50 in data set [10] is over 100 µM.

The values are drawn from ChEMBL document CHEMBL2169788, “Bioisosteric transformations and permutations in the triazolopyrimidine scaffold to identify the minimum pharmacophore required for inhibitory activity against Plasmodium falciparum dihydroorotate dehydrogenase” (J Med Chem, 2012).
